The target in test [1] is T1, Cytosolic endo-beta-N-acetylglucosaminidase (Homo sapiens) (UniProt Q8NFI3).
T1 sequence (whole entry): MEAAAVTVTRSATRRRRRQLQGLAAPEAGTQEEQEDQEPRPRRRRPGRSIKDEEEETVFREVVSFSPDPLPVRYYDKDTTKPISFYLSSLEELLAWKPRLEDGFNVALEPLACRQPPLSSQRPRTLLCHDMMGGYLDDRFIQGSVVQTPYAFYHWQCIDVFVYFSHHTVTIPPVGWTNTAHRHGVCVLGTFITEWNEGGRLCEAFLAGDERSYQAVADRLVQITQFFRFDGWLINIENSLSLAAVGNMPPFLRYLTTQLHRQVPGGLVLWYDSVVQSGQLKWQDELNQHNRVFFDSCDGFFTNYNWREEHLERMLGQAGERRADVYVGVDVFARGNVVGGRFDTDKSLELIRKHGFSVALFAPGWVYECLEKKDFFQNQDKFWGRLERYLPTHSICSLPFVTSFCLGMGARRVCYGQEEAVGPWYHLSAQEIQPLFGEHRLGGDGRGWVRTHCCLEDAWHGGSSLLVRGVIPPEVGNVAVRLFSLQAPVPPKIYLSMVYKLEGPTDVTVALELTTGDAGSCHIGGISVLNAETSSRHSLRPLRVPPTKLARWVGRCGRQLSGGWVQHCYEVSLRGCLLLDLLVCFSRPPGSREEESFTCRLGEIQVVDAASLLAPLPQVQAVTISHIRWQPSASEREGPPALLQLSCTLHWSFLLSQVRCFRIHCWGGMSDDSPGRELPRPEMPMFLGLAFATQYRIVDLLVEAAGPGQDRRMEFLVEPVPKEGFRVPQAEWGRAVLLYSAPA
Kind of test: Inhibition of recombinant human C-MYC/DDK-tagged ENGase expressed in HEK293T cells at 100 uM using heat inactivated bovine ribonuclease B as substrate pretreated for 15 mins followed by substrate addition after 90 mins by SDS-PAGE analysis. The conditions noted are these: HEK-293T. An outline of the steps:
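Recombinant human ENGase incubated with ribonuclease B substrate and test compound at 100 μM as a single-concentration screen. Reactions were then heat-inactivated and resolved on 12% SDS-PAGE as an electrophoretic mobility shift assay. Bands were stained with Coomassie blue R-250 and quantified by densitometry.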

Test [2] addresses T2, Cytosolic endo-beta-N-acetylglucosaminidase (Homo sapiens, UniProt Q8NFI3).
T2 sequence (Q8NFI3 whole entry): T1 sequence (whole entry)
Kind of test: (§1) Inhibition of recombinant human C-MYC/DDK-tagged ENGase expressed in HEK293T cells using heat inactivated bovine ribonuclease B as substrate pretreated for 15 mins followed by substrate addition after 90 mins by SDS-PAGE analysis. Further details: species or system HEK-293T. An outline of the steps:
(§2)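 Electrophoretic mobility shift assay: recombinant human ENGase with ribonuclease B and inhibitor at various concentrations, heat-inactivated, run on 12% SDS-PAGE, Coomassie R-250 staining, band densitometry. IC50 came either from 8-dose curves in three independent experiments or was estimated from four concentrations in two independent experiments.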

Test [3] deals with T1, Cytosolic endo-beta-N-acetylglucosaminidase (Homo sapiens). The description is as §1. The note with it: HEK-293T. The procedure, abridged:
as §2

From ChEMBL document CHEMBL4033696, “Repurposing of Proton Pump Inhibitors as first identified small molecule inhibitors of endo-β-N-acetylglucosaminidase (ENGase) for the treatment of NGLY1 deficiency, a rare genetic disease” (Bioorg Med Chem Lett, 2017) come the findings set out here.

Molecules are shown by their SMILES. Active and inactive are the calls of the source. No cut-off for these calls is given here. Residues, ends and D or L forms follow the SMILES beside them. *: point of attachment. Cbz = O=C(OCc1ccccc1)*

`CNCC[C@@H](Oc1ccccc1C)c1ccccc1`: the inhibition entry in test [1] is “inactive”.

For orientation: IC50 means the midpoint of a concentration-inhibition curve. With `Cc1c(OCC(F)(F)F)ccnc1C[S@@+]([O-])c1nc2ccccc2[nH]1` [DEXLANSOPRAZOLE], the IC50 in test [2] is 25 µM.

As for `CC(C)C[C@@H](C=O)NC(=O)[C@H](CC(C)C)NC(=O)[C@H](CC(C)C)NC(=O)OCc1ccccc1` (Cbz-Leu-Leu-Leu-aldehyde), the inhibition entry in test [1] is “inactive”.

`CC(=O)Nc1nnc(S(N)(=O)=O)s1`: in test [1], the inhibition result was “inactive”. Turning to `Cc1c(OCC(F)(F)F)ccnc1C[S+]([O-])c1nc2ccccc2[nH]1` (stereo not given) [LANSOPRAZOLE], in test [2], the half-maximal inhibitory concentration (IC50) was 24.4 µM. Regarding `CCNC1=N[C@H]2[C@H](O)[C@@H](O)[C@H](CO)O[C@H]2S1`, the inhibition result in test [1] is “inactive”.

With `CC(C)C[C@H](NC(=O)CNC(=O)c1cc(Cl)ccc1Cl)B(O)O`, the inhibition result in test [1] was “inactive”.

Turning to `COc1ccc2[nH]c([S@@+]([O-])Cc3ncc(C)c(OC)c3C)nc2c1`, the inhibition entry in test [3] was “inactive”. On the same count and under the same terms, then `COc1ccnc(C[S+]([O-])c2nc3cc(OC(F)F)ccc3[nH]2)c1OC` (stereo not given), with “inactive”. For the compound `COc1ccc2[nH]c([S+]([O-])Cc3ncc(C)c(OC)c3C)nc2c1` (stereo not given) [OMEPRAZOLE], the IC50 in test [2] was determined as 25 µM.

As for `COCCCOc1ccnc(C[S+]([O-])c2nc3ccccc3[nH]2)c1C` (stereo not given) [RABEPRAZOLE], the IC50 in test [2] came out at 4.47 µM.

As to `COc1ccc2[nH]c([S+]([O-])Cc3ncc(C)c(OC)c3C)nc2n1` (stereo not given) [TENATOPRAZOLE], the IC50 in test [2] was 20 µM. Regarding `N=C(N)NC(=O)Cc1c(Cl)cccc1Cl`, the inhibition result in test [1] is “inactive”. With `Clc1cccc(Cl)c1NC1=NCCN1`, in test [1], the inhibition result is “inactive”.

On to `CN1CCc2nc(C(=O)N[C@@H]3C[C@@H](C(=O)N(C)C)CC[C@@H]3NC(=O)C(=O)Nc3ccc(Cl)cn3)sc2C1`, for which, in test [1], the inhibition result was “inactive”.
